Laboratory results reported in ChEMBL document CHEMBL1156009, “Eleven amino acid glucagon-like peptide-1 receptor agonists with antidiabetic activity” (J Med Chem, 2009).
Active and inactive are the calls of the source. No cut-off for these calls is given here. Square brackets hold non-standard residues; d marks the D form. Peptide text beside a SMILES is read from it. Bip(2'-Et-4'-OMe) = CCc1cc(OC)ccc1-c1ccc(C[C@H](N)C(=O)O)cc1; Bip(2'-Me) = Cc1ccccc1-c1ccc(C[C@H](N)C(=O)O)cc1; αMeF = C[C@](N)(Cc1ccccc1)C(=O)O; Aib = CC(C)(N)C(=O)O

Legend:
[1] = molecular target: T1, Glucagon-like peptide 1 receptor (Homo sapiens, UniProt P43220); assay: Agonist activity at human GLP1R expressed in CHO cells assessed as stimulation of intracellular [3H]cAMP accumulation after 30 mins by scintillation proximity assay; format: functional, cell-based
T1 sequence (P43220 whole entry): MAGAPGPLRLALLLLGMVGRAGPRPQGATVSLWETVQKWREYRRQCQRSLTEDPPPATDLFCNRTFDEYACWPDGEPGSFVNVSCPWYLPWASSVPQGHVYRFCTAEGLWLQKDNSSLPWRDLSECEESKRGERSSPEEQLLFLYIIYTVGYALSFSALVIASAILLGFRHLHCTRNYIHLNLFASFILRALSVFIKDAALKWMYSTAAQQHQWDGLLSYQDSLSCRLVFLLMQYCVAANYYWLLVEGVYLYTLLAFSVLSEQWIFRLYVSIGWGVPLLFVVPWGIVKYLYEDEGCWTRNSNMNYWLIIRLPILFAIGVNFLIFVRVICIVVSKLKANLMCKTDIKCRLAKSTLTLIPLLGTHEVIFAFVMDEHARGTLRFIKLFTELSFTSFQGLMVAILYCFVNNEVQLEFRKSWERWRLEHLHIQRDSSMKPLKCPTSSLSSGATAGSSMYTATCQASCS
Method in brief: (§1)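 CHO cells stably expressing human or mouse GLP-1R, grown in F-12 with 10% FBS plus Geneticin (0.4 mg/mL human, 1 mg/mL mouse), plated 2×10^4/well overnight. Half-log dilutions made in DMSO, then in DPBS with 0.1 mM IBMX and 0.05% BSA (final 1% DMSO). Cells exposed 30 min. cAMP read by SPA and converted to pmol via standard curve. Duplicates, at least three separate runs.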

[2] = molecular target: T1, Glucagon-like peptide 1 receptor; assay: Agonist activity at human GLP1R expressed in CHO cells assessed as stimulation of intracellular [3H]cAMP accumulation at 1 to 100 nM after 30 mins by scintillation proximity assay in presence of GLP1R antagonist truncated exendin-4(9-39); format: functional, cell-based; method in brief: as §1
[3] = molecular target: T1, Glucagon-like peptide 1 receptor; assay: Displacement of [125I]GLP1 from human GLP1R expressed in CHO cells; format: cell-based

EC50 [1]	Activity [2]	Activity [3]	Compound
270 nM			Cc1ccc(-c2ccc(C[C@H](NC(=O)[C@H](Cc3ccc(-c4ccccc4)cc3)NC(=O)[C@H](CC(=O)O)NC(=O)[C@H](CO)NC(=O)[C@@H](NC(=O)[C@H](Cc3ccccc3)NC(=O)[C@@H](NC(=O)CNC(=O)[C@H](CCC(=O)O)NC(=O)[C@H](C)NC(=O)[C@@H](N)Cc3cnc[nH]3)[C@@H](C)O)[C@@H](C)O)C(N)=O)cc2)cc1
> 10000 nM			C[C@H](NC(=O)[C@@H](N)Cc1cnc[nH]1)C(=O)N[C@@H](CCC(=O)O)C(=O)NCC(=O)N[C@H](C(=O)N[C@@H](Cc1ccccc1)C(=O)N[C@H](C(=O)N[C@@H](CO)C(=O)N[C@@H](CC(=O)O)C(=O)N[C@@H](Cc1ccc(-c2ccccc2)cc1)C(N)=O)[C@@H](C)O)[C@@H](C)O
> 10000 nM			C[C@H](NC(=O)[C@@H](N)Cc1cnc[nH]1)C(=O)N[C@@H](CCC(=O)O)C(=O)NCC(=O)N[C@H](C(=O)N[C@@H](Cc1ccccc1)C(=O)N[C@H](C(=O)N[C@@H](CO)C(=O)N[C@@H](CC(=O)O)C(=O)N[C@@H](Cc1ccc(-c2ccccc2)cc1)C(=O)N[C@@H](Cc1ccc(-c2ccccc2)cc1)C(=O)O)[C@@H](C)O)[C@@H](C)O
95 nM			Cc1ccc(-c2ccc(C[C@H](NC(=O)[C@H](Cc3ccc(-c4ccccc4C)cc3)NC(=O)[C@H](CC(=O)O)NC(=O)[C@H](CO)NC(=O)[C@@H](NC(=O)[C@H](Cc3ccccc3)NC(=O)[C@@H](NC(=O)CNC(=O)[C@H](CCC(=O)O)NC(=O)[C@H](C)NC(=O)[C@@H](N)Cc3cnc[nH]3)[C@@H](C)O)[C@@H](C)O)C(N)=O)cc2)cc1
545 nM	inactive	Active	C[C@H](NC(=O)[C@@H](N)Cc1cnc[nH]1)C(=O)N[C@@H](CCC(=O)O)C(=O)NCC(=O)N[C@H](C(=O)N[C@@H](Cc1ccccc1)C(=O)N[C@H](C(=O)N[C@@H](CO)C(=O)N[C@@H](CC(=O)O)C(=O)N[C@@H](Cc1ccc(-c2ccccc2)cc1)C(=O)N[C@@H](Cc1ccc(-c2ccccc2)cc1)C(N)=O)[C@@H](C)O)[C@@H](C)O
27 nM			CCc1ccccc1-c1ccc(C[C@H](NC(=O)[C@H](CC(=O)O)NC(=O)[C@H](CO)NC(=O)[C@@H](NC(=O)[C@H](Cc2ccccc2)NC(=O)[C@@H](NC(=O)CNC(=O)[C@H](CCC(=O)O)NC(=O)[C@H](C)NC(=O)[C@@H](N)Cc2cnc[nH]2)[C@@H](C)O)[C@@H](C)O)C(=O)N[C@@H](Cc2ccc(-c3ccccc3)cc2)C(N)=O)cc1
35 nM			COc1ccc(-c2ccc(C[C@H](NC(=O)[C@H](CC(=O)O)NC(=O)[C@H](CO)NC(=O)[C@@H](NC(=O)[C@H](Cc3ccccc3)NC(=O)[C@@H](NC(=O)CNC(=O)[C@H](CCC(=O)O)NC(=O)[C@H](C)NC(=O)[C@@H](N)Cc3cnc[nH]3)[C@@H](C)O)[C@@H](C)O)C(=O)N[C@@H](Cc3ccc(-c4ccccc4C)cc3)C(N)=O)cc2)c(C)c1
215 nM			Cc1cccc(-c2ccc(C[C@H](NC(=O)[C@H](Cc3ccc(-c4ccccc4)cc3)NC(=O)[C@H](CC(=O)O)NC(=O)[C@H](CO)NC(=O)[C@@H](NC(=O)[C@H](Cc3ccccc3)NC(=O)[C@@H](NC(=O)CNC(=O)[C@H](CCC(=O)O)NC(=O)[C@H](C)NC(=O)[C@@H](N)Cc3cnc[nH]3)[C@@H](C)O)[C@@H](C)O)C(N)=O)cc2)c1
0.28 nM			CCc1cc(OC)ccc1-c1ccc(C[C@H](NC(=O)[C@H](CC(=O)O)NC(=O)[C@H](CO)NC(=O)[C@@H](NC(=O)[C@](C)(Cc2ccccc2)NC(=O)[C@@H](NC(=O)CNC(=O)[C@H](CCC(=O)O)NC(=O)C(C)(C)NC(=O)[C@@H](N)Cc2cnc[nH]2)[C@@H](C)O)[C@@H](C)O)C(=O)N[C@@H](Cc2ccc(-c3ccccc3C)cc2)C(N)=O)cc1 (H-H[Aib]EGT[αMeF]TSD[Bip(2'-Et-4'-OMe)][Bip(2'-Me)]-NH2)
7 nM			CCc1cc(OC)ccc1-c1ccc(C[C@H](NC(=O)[C@H](CC(=O)O)NC(=O)[C@H](CO)NC(=O)[C@@H](NC(=O)[C@H](Cc2ccccc2)NC(=O)[C@@H](NC(=O)CNC(=O)[C@H](CCC(=O)O)NC(=O)[C@H](C)NC(=O)[C@@H](N)Cc2cnc[nH]2)[C@@H](C)O)[C@@H](C)O)C(=O)N[C@@H](Cc2ccc(-c3ccccc3C)cc2)C(N)=O)cc1
787 nM			C[C@H](NC(=O)[C@@H](N)Cc1cnc[nH]1)C(=O)N[C@@H](CCC(=O)O)C(=O)NCC(=O)N[C@H](C(=O)N[C@@H](Cc1ccccc1)C(=O)N[C@H](C(=O)N[C@@H](CO)C(=O)N[C@@H](CC(=O)O)C(=O)N[C@@H](Cc1ccc(-c2ccccc2)cc1)C(=O)N[C@@H](Cc1ccc(-c2ccccc2)cc1)C(=O)N[C@@H](Cc1ccc(-c2ccccc2)cc1)C(N)=O)[C@@H](C)O)[C@@H](C)O
390 nM			COc1ccc(-c2ccc(C[C@H](NC(=O)[C@H](Cc3ccc(-c4ccccc4)cc3)NC(=O)[C@H](CC(=O)O)NC(=O)[C@H](CO)NC(=O)[C@@H](NC(=O)[C@H](Cc3ccccc3)NC(=O)[C@@H](NC(=O)CNC(=O)[C@H](CCC(=O)O)NC(=O)[C@H](C)NC(=O)[C@@H](N)Cc3cnc[nH]3)[C@@H](C)O)[C@@H](C)O)C(N)=O)cc2)cc1
93 nM			CCCc1ccccc1-c1ccc(C[C@H](NC(=O)[C@H](CC(=O)O)NC(=O)[C@H](CO)NC(=O)[C@@H](NC(=O)[C@H](Cc2ccccc2)NC(=O)[C@@H](NC(=O)CNC(=O)[C@H](CCC(=O)O)NC(=O)[C@H](C)NC(=O)[C@@H](N)Cc2cnc[nH]2)[C@@H](C)O)[C@@H](C)O)C(=O)N[C@@H](Cc2ccc(-c3ccccc3C)cc2)C(N)=O)cc1
87 nM			Cc1cccc(-c2ccc(C[C@H](NC(=O)[C@H](Cc3ccc(-c4ccccc4C)cc3)NC(=O)[C@H](CC(=O)O)NC(=O)[C@H](CO)NC(=O)[C@@H](NC(=O)[C@H](Cc3ccccc3)NC(=O)[C@@H](NC(=O)CNC(=O)[C@H](CCC(=O)O)NC(=O)[C@H](C)NC(=O)[C@@H](N)Cc3cnc[nH]3)[C@@H](C)O)[C@@H](C)O)C(N)=O)cc2)c1
2.4 nM			CCc1cc(OC)ccc1-c1ccc(C[C@H](NC(=O)[C@H](CC(=O)O)NC(=O)[C@H](CO)NC(=O)[C@@H](NC(=O)[C@](C)(Cc2ccccc2)NC(=O)[C@@H](NC(=O)CNC(=O)[C@H](CCC(=O)O)NC(=O)[C@H](C)NC(=O)[C@@H](N)Cc2cnc[nH]2)[C@@H](C)O)[C@@H](C)O)C(=O)N[C@@H](Cc2ccc(-c3ccccc3C)cc2)C(N)=O)cc1 (H-HAEGT[αMeF]TSD[Bip(2'-Et-4'-OMe)][Bip(2'-Me)]-NH2)
480 nM			Cc1ccccc1-c1ccc(C[C@H](NC(=O)[C@H](Cc2ccc(-c3ccccc3)cc2)NC(=O)[C@H](CC(=O)O)NC(=O)[C@H](CO)NC(=O)[C@@H](NC(=O)[C@H](Cc2ccccc2)NC(=O)[C@@H](NC(=O)CNC(=O)[C@H](CCC(=O)O)NC(=O)[C@H](C)NC(=O)[C@@H](N)Cc2cnc[nH]2)[C@@H](C)O)[C@@H](C)O)C(N)=O)cc1
965 nM			COc1cccc(-c2ccc(C[C@H](NC(=O)[C@H](CC(=O)O)NC(=O)[C@H](CO)NC(=O)[C@@H](NC(=O)[C@H](Cc3ccccc3)NC(=O)[C@@H](NC(=O)CNC(=O)[C@H](CCC(=O)O)NC(=O)[C@H](C)NC(=O)[C@@H](N)Cc3cnc[nH]3)[C@@H](C)O)[C@@H](C)O)C(=O)N[C@@H](Cc3ccc(-c4ccccc4C)cc3)C(N)=O)cc2)c1
430 nM			C[C@H](NC(=O)[C@@H](N)Cc1cnc[nH]1)C(=O)N[C@@H](CCC(=O)O)C(=O)NCC(=O)N[C@H](C(=O)N[C@@H](Cc1ccccc1)C(=O)N[C@H](C(=O)N[C@@H](CO)C(=O)N[C@@H](CC(=O)O)C(=O)N[C@@H](Cc1ccc(-c2ccccc2)cc1)C(=O)N[C@@H](Cc1ccc(-c2ccc(F)cc2)cc1)C(N)=O)[C@@H](C)O)[C@@H](C)O
22 nM			CCc1ccccc1-c1ccc(C[C@H](NC(=O)[C@H](CC(=O)O)NC(=O)[C@H](CO)NC(=O)[C@@H](NC(=O)[C@H](Cc2ccccc2)NC(=O)[C@@H](NC(=O)CNC(=O)[C@H](CCC(=O)O)NC(=O)[C@H](C)NC(=O)[C@@H](N)Cc2cnc[nH]2)[C@@H](C)O)[C@@H](C)O)C(=O)N[C@@H](Cc2ccc(-c3ccccc3C)cc2)C(N)=O)cc1
148 nM			Cc1ccccc1-c1ccc(C[C@H](NC(=O)[C@H](Cc2ccc(-c3ccccc3C)cc2)NC(=O)[C@H](CC(=O)O)NC(=O)[C@H](CO)NC(=O)[C@@H](NC(=O)[C@H](Cc2ccccc2)NC(=O)[C@@H](NC(=O)CNC(=O)[C@H](CCC(=O)O)NC(=O)[C@H](C)NC(=O)[C@@H](N)Cc2cnc[nH]2)[C@@H](C)O)[C@@H](C)O)C(N)=O)cc1
